This note sets out measurements from ChEMBL document CHEMBL5696442, “Discovery of type II inhibitors of TGFβ-activated kinase 1 (TAK1) and mitogen-activated protein kinase kinase kinase kinase 2 (MAP4K2)” (J Med Chem, 2015).

Data set [1] deals with Receptor-interacting serine/threonine-protein kinase 1 (Homo sapiens) (UniProt Q13546). The experiment in a line: Inhibition of RIPK1 (unknown origin) at 1 uM by Ambit Kinomescan binding assay relative to control.
The target of data set [2] is DNA-PK/Ku70/Ku85 (Homo sapiens) (UniProt P78527+P12956+P13010). Briefly: Inhibition of DNAPK ATP labeling site harbouring GHDEREHPFLVKGGEDLR in human A-375 cells at 0.05 uM by KiNativ Profiling analysis relative to control. It is filed as cell-based.
Data set [3] deals with T1, Dual specificity mitogen-activated protein kinase kinase 3 (Homo sapiens) (UniProt P46734).
T1 sequence (whole entry): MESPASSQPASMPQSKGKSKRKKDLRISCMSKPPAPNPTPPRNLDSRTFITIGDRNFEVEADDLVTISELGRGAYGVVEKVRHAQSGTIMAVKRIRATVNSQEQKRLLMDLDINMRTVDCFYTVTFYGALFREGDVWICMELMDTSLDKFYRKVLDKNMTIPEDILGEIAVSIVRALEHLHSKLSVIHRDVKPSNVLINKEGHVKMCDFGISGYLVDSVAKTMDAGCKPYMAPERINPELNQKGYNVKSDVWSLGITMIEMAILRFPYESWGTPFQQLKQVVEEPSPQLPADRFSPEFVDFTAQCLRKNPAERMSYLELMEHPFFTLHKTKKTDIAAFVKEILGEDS
The experiment in a line: Inhibition of MAP2K3 Lys2 labeling site in human A-375 cells at 0.5 uM by KiNativ Profiling analysis relative to control. Type of data set: cell-based.

For data set [4], the target named is NT-3 growth factor receptor (Homo sapiens) (UniProt Q16288). The experiment in a line: Inhibition of TRKC (unknown origin) at 1 uM by Ambit Kinomescan binding assay relative to control.
Data set [5] deals with Proto-oncogene tyrosine-protein kinase Src (Homo sapiens, UniProt P12931). Briefly: Inhibition of SRC ACT labeling site in human A-375 cells at 0.05 uM by KiNativ Profiling analysis relative to control. Type of data set: cell-based.
Data set [6] addresses Mitogen-activated protein kinase kinase kinase 13 (Homo sapiens) (UniProt O43283). Briefly: Inhibition of LZK (unknown origin) at 1 uM by Ambit Kinomescan binding assay relative to control.
Data set [7] has as its target Microtubule-associated serine/threonine-protein kinase 2 (Homo sapiens) (UniProt Q6P0Q8). The experiment in a line: Inhibition of MAST2 Lys2 labeling site in human A-375 cells at 0.05 uM by KiNativ Profiling analysis relative to control. Type of data set: cell-based.
The target in data set [8] is Protein kinase C theta type (Homo sapiens) (UniProt Q04759). Briefly: Inhibition of PRKCQ (unknown origin) at 1 uM by Ambit Kinomescan binding assay relative to control. In outline:
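In vitro ATP-site competition binding assay against a panel of over 420 kinases (KinomeScan), with compound tested at 10 or 1 μM.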

Data set [9] has as its target Cyclin-dependent kinase 8/19 (Homo sapiens) (UniProt P49336+Q9BWU1). Briefly: Inhibition of CDK8/11 K2 labeling site in human Huh-7 cells at 1 uM by KiNativ Profiling analysis relative to control. It is filed as cell-based.
In data set [10] the target is Casein kinase II subunit alpha' (Homo sapiens) (UniProt P19784). Briefly: Inhibition of CSNK2A2 (unknown origin) at 10 uM by Ambit Kinomescan binding assay.
For data set [11], the target named is Cyclin-dependent kinase 15 (Homo sapiens) (UniProt Q96Q40). The experiment in a line: Inhibition of PFTAIRE2 (unknown origin) at 10 uM by Ambit Kinomescan binding assay relative to control.
Data set [12] in a line: Cmax in Swiss albino mouse at 1 mg/kg, iv measured upto 24 hrs by LC/MS/MS analysis. Type of data set: ADME, organism-based. The settings on record: in vivo. The gist of the method: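 Male Swiss albino mice. […] Blood was taken into K2EDTA from three mice per time point, from 0 to 24 h. Plasma was precipitated with acetonitrile and analysed by LC/MS/MS (LLOQ 1.138 ng/mL).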

Data set [13] addresses Serine/threonine-protein kinase 38 (Homo sapiens) (UniProt Q15208). Briefly: Inhibition of NDR1 K1 labeling site in human Huh-7 cells at 1 uM by KiNativ Profiling analysis relative to control. It is filed as cell-based.
The target of data set [14] is Protein kinase C alpha type (Homo sapiens) (UniProt P17252). The experiment in a line: Inhibition of PKCa Lys2 labeling site in human Huh-7 cell lysate at 1 uM by KiNativ Profiling analysis relative to control. Type of data set: subcellular.
Data set [15] has as its target Mitogen-activated protein kinase 3 (Homo sapiens) (UniProt P27361). The experiment in a line: Inhibition of Erk1 Lys2 labeling site harbouring DLKPSNLLINTTCDLK in human Huh-7 cell lysate at 1 uM by KiNativ Profiling analysis relative to control. Type of data set: subcellular.
Data set [16] can be described thus: Inhibition of KHS1 Lys2 labeling site harbouring DIKGANILLTDHGDVK in human Huh-7 cell lysate at 1 uM by KiNativ Profiling analysis relative to control. The following applies: condition cancer.
The target in data set [17] is Serine/threonine-protein kinase Nek3 (Homo sapiens) (UniProt P51956). Briefly: Inhibition of NEK3 ACT labeling site in human Huh-7 cell lysate at 1 uM by KiNativ Profiling analysis relative to control. It is filed as subcellular.

As a reminder, the inhibition is the drop in the measured response relative to a control, in per cent. One may read the Cmax as the maximum level reached in the sampled fluid or tissue.

Calls of active or inactive are those of the source. The rule behind the calls is not given here.

Mitogen-activated protein kinase 3 (Homo sapiens), sequence (P27361 whole entry): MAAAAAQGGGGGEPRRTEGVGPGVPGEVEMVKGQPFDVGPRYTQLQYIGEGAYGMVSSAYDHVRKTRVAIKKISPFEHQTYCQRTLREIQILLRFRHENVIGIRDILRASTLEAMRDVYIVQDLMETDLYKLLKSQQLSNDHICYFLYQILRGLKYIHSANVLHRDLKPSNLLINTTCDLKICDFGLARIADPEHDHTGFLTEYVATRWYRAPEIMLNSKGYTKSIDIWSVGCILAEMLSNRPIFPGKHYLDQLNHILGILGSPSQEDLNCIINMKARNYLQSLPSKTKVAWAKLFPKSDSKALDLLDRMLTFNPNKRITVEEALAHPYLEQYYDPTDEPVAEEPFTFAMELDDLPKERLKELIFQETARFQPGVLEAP
Microtubule-associated serine/threonine-protein kinase 2 (Homo sapiens), sequence (Q6P0Q8 whole entry): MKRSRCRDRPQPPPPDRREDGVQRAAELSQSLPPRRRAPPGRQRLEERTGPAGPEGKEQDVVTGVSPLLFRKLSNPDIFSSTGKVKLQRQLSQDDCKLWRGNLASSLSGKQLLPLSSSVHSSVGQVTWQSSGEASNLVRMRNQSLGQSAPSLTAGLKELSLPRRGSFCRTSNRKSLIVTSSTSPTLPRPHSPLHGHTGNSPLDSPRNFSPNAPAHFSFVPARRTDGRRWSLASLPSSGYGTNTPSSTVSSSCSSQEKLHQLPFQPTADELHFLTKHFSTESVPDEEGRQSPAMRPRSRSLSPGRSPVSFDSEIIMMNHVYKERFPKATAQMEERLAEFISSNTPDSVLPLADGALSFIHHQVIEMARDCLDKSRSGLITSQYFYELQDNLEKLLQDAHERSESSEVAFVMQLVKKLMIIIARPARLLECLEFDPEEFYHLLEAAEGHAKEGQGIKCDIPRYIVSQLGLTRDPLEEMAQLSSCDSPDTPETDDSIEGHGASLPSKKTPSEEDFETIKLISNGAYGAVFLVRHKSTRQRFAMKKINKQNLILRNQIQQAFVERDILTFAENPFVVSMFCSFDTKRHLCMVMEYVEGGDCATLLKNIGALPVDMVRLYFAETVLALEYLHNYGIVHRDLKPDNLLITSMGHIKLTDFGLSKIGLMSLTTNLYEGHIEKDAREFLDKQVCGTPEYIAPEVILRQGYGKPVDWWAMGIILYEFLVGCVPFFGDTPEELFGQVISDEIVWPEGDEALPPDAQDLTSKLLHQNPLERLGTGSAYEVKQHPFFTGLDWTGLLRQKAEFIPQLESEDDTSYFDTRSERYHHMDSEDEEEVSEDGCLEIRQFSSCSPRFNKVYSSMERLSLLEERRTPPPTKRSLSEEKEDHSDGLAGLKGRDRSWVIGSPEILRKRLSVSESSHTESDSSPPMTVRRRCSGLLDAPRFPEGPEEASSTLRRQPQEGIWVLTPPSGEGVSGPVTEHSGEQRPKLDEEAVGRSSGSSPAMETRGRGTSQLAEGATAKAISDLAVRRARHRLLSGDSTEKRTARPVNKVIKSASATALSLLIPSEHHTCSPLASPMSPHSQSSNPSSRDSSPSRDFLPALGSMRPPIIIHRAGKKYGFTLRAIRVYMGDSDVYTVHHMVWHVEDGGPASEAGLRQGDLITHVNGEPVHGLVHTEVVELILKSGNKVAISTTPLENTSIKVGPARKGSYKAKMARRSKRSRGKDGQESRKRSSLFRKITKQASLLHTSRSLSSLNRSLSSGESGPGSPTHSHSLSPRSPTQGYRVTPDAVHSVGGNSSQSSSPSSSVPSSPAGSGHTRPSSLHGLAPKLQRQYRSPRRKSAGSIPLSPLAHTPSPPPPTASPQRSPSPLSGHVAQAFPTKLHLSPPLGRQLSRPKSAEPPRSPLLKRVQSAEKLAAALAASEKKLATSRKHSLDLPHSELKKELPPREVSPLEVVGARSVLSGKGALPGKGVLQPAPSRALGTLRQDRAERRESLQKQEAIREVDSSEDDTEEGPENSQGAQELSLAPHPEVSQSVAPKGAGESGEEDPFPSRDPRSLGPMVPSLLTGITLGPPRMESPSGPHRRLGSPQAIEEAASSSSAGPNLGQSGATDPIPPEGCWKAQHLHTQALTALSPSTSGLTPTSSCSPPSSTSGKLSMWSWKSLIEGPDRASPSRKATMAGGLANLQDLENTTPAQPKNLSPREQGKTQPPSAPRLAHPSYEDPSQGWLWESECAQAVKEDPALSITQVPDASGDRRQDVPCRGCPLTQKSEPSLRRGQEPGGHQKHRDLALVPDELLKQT
Proto-oncogene tyrosine-protein kinase Src, sequence (P12931 2-536 limits assumed): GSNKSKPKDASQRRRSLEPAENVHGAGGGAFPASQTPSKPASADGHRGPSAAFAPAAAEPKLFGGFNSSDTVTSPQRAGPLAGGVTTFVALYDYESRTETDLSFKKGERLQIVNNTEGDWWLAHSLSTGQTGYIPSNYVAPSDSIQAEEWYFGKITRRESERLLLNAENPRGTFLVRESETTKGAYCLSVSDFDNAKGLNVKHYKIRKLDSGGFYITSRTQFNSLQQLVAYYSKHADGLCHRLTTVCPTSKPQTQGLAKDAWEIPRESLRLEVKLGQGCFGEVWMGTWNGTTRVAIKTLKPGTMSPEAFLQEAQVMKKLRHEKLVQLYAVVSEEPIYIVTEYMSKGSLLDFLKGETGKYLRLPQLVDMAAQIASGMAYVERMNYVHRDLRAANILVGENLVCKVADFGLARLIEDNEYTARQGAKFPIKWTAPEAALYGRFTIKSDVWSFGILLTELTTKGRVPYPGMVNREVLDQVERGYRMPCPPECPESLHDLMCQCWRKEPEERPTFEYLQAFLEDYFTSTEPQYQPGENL
Cyclin-dependent kinase 8/19 (Homo sapiens), sequence (P49336 whole entry, looked up): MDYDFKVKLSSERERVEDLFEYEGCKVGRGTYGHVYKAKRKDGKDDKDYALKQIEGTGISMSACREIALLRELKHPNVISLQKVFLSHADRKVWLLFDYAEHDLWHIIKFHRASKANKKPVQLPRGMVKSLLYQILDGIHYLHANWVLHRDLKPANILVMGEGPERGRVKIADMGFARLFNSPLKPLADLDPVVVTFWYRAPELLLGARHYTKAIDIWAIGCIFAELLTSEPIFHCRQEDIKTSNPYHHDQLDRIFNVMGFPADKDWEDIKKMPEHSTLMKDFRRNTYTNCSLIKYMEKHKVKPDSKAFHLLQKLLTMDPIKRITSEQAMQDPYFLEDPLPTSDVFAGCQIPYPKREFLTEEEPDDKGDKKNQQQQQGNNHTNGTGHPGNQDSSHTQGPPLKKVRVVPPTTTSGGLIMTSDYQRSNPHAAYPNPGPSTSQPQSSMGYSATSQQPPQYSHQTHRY
Cyclin-dependent kinase 8/19 (Homo sapiens), sequence (Q9BWU1 whole entry, looked up): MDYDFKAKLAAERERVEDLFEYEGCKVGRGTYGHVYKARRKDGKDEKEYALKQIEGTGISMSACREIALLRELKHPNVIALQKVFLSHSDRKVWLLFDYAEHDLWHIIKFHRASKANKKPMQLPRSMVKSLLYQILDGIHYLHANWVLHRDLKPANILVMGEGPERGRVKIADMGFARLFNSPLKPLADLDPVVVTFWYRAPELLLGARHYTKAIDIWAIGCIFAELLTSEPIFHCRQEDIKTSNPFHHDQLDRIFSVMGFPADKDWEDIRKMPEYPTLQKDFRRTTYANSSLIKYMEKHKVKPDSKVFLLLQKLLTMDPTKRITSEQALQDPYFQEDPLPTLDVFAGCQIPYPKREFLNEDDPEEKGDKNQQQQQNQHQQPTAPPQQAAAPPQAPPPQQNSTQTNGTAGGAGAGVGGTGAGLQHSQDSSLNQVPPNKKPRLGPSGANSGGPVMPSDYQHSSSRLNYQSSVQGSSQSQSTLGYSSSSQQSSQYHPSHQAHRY
Mitogen-activated protein kinase kinase kinase 13 (Homo sapiens), sequence (O43283 whole entry): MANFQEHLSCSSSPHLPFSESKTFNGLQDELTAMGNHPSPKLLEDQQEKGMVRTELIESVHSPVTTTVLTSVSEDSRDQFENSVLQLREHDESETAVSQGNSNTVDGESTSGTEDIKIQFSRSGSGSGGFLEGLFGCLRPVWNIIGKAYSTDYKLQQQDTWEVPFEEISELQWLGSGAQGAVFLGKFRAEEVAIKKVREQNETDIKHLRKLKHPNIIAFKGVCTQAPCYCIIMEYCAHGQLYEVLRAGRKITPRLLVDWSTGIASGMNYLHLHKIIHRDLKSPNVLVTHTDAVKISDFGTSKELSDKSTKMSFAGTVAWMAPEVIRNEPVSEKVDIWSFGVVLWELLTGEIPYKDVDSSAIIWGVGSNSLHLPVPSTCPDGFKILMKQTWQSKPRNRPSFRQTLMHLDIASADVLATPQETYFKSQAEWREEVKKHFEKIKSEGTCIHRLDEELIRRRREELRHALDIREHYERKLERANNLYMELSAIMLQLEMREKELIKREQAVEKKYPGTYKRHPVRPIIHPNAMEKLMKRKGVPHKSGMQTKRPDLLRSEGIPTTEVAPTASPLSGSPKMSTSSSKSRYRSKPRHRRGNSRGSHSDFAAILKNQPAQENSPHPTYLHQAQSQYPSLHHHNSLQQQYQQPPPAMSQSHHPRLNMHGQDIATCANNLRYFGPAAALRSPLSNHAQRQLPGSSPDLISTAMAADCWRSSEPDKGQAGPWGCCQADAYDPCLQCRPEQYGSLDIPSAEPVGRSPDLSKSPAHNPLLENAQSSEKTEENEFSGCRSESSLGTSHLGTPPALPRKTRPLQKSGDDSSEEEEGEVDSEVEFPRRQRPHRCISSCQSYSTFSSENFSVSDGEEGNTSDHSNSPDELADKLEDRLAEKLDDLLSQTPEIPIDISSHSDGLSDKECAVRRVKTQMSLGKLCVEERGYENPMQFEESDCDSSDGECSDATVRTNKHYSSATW
Casein kinase II subunit alpha' (Homo sapiens), sequence (P19784 whole entry, looked up): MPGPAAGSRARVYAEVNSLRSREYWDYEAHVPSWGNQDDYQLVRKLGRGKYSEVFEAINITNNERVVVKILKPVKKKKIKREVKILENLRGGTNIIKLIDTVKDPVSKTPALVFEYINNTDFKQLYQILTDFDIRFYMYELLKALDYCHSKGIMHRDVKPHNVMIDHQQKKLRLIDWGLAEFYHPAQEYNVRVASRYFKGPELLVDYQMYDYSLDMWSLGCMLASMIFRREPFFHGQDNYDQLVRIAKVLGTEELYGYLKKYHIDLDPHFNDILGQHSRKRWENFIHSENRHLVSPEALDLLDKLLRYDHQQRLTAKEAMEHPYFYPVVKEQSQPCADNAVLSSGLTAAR

As for `CCN1CCN(Cc2ccc(NC(=O)c3ccc(C)c(/C=C/c4cnc5[nH]ccc5c4OC)c3)cc2C(F)(F)F)CC1`, the inhibition is 15% in data set [1]; 21.3% in [2]; 6.4% in data set [3]; 47% in data set [4]; 38.9% in data set [5]; 82% in [6]. Further, the inhibition in data set [7] was -1.4%; in data set [8], 83%.

Take `CCN1CCN(Cc2ccc(NC(=O)c3ccc(C)c(Oc4ccnc5[nH]ccc45)c3)cc2C(F)(F)F)CC1`: the inhibition was -4.7% in data set [9], 6% in [11] and 4.4% in data set [13]. For the same molecule, in data set [10], the inhibition entry is “inactive”. For the same molecule, the Cmax in [12] came out at 396 ng/mL.

On to `CNc1cc(Oc2cc(C(=O)Nc3cc(N4CCN(C)CC4)cc(C(F)(F)F)c3)ccc2C)ncn1`, for which the inhibition in data set [14] is -1.2%; in [15], -4.1%; in data set [17], 9.3%. Besides, the inhibition at 1 µM in [16] was 0.5%.
